Data on one molecule can be found in article PMC3361572 (Chemistry & biology, 2012).

Molecules are shown by their SMILES.

Data set [1] deals with T1, ABHD6 (Rattus norvegicus, UniProt Q5XI64).
T1 sequence (Q5XI64 1-337): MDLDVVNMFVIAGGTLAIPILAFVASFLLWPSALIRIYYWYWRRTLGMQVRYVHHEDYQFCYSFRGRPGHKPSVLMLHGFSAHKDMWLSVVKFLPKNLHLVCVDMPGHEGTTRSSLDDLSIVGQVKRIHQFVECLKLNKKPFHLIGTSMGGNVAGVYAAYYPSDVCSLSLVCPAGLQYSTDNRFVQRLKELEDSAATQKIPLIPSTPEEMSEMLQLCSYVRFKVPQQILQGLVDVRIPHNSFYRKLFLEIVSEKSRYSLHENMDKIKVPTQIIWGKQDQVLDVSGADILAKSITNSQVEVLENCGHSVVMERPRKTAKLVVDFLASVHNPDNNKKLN
In words: competitive ABPP, rat brain membrane proteome. The format is biochemical. The conditions noted are these: rat brain serine hydrolase activities, full ABPP gel. In a few lines:
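Brain (mouse or rat) or mouse lung proteomes were preincubated with the test compound, then treated with the serine hydrolase probe FP-Rh. Samples were separated by SDS-PAGE and read by in-gel fluorescence scanning. Inhibition was taken as reduced FP-Rh labelling of MAGL, ABHD6, FAAH or CES bands, and IC50 values were calculated from quantified gel bands. Three independent experiments.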

Data set [2] deals with T2, FAAH (Mus musculus, UniProt O08914).
T2 sequence (O08914 1-579): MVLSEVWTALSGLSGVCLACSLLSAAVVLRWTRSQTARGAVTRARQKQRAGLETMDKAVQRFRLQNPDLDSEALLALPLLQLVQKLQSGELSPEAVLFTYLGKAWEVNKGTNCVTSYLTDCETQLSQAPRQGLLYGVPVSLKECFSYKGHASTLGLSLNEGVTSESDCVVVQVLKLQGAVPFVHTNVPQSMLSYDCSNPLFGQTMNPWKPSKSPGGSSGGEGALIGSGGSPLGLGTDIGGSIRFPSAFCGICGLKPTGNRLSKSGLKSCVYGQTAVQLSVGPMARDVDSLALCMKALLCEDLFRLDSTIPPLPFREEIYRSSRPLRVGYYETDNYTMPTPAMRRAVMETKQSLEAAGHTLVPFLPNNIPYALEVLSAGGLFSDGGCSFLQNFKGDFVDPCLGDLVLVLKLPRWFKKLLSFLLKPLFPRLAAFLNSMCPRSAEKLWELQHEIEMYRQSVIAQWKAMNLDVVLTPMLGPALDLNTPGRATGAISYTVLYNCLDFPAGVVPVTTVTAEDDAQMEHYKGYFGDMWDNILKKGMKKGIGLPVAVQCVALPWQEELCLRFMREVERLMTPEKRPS
In words: AEA hydrolytic activity of brain tissue from treated mice. It is filed as in vivo. The conditions noted are these: KML29-treated mice, 1–40 mg kg^−1 p.o. In a few lines: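 C57Bl/6 mice were dosed orally with the test compound (1–40 mg kg−1) or vehicle. The compound was dissolved in PEG by prolonged sonication and mild heating. Mice were killed after 4 h. Brain was analysed for 2-AG, AA, AEA, PEA and OEA, and brain proteomes for residual AEA and 2-AG hydrolysis (substrate assay). n = 3 mice/group, means ± SEM, compared with vehicle-treated mice.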

Data set [3] has as its target T3, MAGL (Mus musculus, UniProt O35678).
T3 sequence (O35678 1-303): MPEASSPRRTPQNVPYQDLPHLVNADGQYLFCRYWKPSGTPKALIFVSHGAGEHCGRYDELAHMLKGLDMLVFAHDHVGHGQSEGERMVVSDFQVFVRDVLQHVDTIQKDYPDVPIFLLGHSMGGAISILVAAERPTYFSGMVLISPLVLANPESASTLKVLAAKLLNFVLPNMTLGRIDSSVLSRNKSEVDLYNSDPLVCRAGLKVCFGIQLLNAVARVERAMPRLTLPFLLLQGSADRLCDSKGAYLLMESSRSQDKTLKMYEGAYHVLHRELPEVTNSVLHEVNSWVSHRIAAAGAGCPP
In words: gel-based ABPP of peripheral tissues from inhibitor-treated mice. The format is in vivo. The conditions noted are these: 1 mg kg^−1 p.o., 4 h, liver, lung, spleen.

The target in data set [4] is T4, FAAH (Rattus norvegicus, UniProt P97612).
T4 sequence (P97612 1-579): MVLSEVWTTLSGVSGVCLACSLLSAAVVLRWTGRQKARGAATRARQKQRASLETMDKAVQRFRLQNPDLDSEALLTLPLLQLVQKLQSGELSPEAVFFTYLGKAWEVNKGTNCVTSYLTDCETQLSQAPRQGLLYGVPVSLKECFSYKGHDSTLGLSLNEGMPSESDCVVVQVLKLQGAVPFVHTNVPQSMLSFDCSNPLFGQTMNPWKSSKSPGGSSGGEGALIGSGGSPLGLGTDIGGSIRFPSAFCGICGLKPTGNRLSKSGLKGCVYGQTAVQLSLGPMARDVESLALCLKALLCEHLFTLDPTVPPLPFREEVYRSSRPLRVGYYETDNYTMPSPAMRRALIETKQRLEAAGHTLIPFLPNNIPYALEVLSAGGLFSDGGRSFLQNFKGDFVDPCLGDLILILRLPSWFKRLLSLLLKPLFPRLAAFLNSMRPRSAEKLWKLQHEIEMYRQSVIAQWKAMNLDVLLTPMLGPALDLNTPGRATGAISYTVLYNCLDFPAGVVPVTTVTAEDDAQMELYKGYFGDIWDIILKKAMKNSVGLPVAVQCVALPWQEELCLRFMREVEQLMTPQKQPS
In words: competitive ABPP of brain from KML29-treated rats. To be noted: Wistar rats, 1–40 mg kg^−1 i.p., 4 h. The format is in vivo. In a few lines: (§1)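 Wistar rats were injected i.p. with the test compound (1–40 mg kg−1) or vehicle. Vehicle was saline:emulphor:ethanol 18:1:1, with prolonged sonication and mild heating to dissolve. Rats were killed at 4 h. Brain, liver, lung and spleen proteomes were labelled with FP-Rh, separated by SDS-PAGE and scanned for in-gel fluorescence. Inhibition was scored as reduced probe labelling. n = 3 rats/group.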

Data set [5] concerns the target T1, ABHD6. In words: competitive ABPP of brain from KML29-treated rats. It is filed as in vivo. The conditions noted are these: Wistar rats, 1–40 mg kg^−1 i.p., 4 h. In a few lines: as §1
Data set [6] has as its target T5, MAGL (Rattus norvegicus, UniProt Q8R431).
T5 sequence (Q8R431 1-303): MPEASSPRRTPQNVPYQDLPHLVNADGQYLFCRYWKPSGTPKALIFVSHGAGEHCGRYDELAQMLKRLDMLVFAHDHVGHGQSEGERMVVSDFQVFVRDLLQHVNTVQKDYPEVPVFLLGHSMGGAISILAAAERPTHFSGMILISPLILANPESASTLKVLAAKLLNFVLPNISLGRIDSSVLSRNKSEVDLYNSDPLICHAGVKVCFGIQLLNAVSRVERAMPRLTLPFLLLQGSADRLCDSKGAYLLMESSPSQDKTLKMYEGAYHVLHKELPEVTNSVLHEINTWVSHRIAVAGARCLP
In words: competitive ABPP of peripheral tissues from KML29-treated rats. The format is in vivo. The conditions noted are these: 4 h. Summed up: as §1

Data set [7] in a line: dissolution in dosing vehicle. It is filed as physicochemical. Summed up:
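Test compound was dissolved with prolonged sonication and mild heating. Vehicle was PEG for oral dosing, or saline:emulphor:ethanol (18:1:1) for i.p. dosing.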

Turning to `O=C(OC(C(F)(F)F)C(F)(F)F)N1CCC(C(O)(c2ccc3c(c2)OCO3)c2ccc3c(c2)OCO3)CC1` [KML29], the “concentrations with inhibition of ABHD6” value in data set [1] is above 1 µM. In addition, the “residual FAAH activity in brain proteomes (substrate assay)” value in data set [2] is recorded as “lack of any effect on FAAH”. In addition, the “MAGL inhibition in peripheral tissues” value in data set [3] is reported as “near-complete blockade of MAGL”. Besides, in data set [4], the “cross-reactivity with brain FAAH” value was “without any detectable cross-reactivity”. The “cross-reactivity with brain ABHD6” value in data set [5] is given as “without any detectable cross-reactivity”. The “MAGL inhibition in lung and spleen” value in data set [6] (5 mg kg^−1 i.p.) is recorded as “complete MAGL inhibition”. The “MAGL inhibition in liver” value in data set [6] (20 mg kg^−1 i.p.) is recorded as “complete MAGL inhibition”. Further, the “dissolution in vehicles for p.o. (PEG) or i.p. [saline:emulphor:ethanol (18:1:1)] administration” value in data set [7] was “Prolonged sonication and mild heating were also required”.
